Measurements reported in ChEMBL document CHEMBL1124798, “Design of peptidomimetic delta opioid receptor antagonists using the message-address concept” (J Med Chem, 1990).
Where a SMILES comes first, the peptide text is derived from it. [ ]: non-standard residue; d: D form. The star is where a group is joined. Tyr(Nα,Nα-allyl2) = C=CCN(CC=C)[C@@H](Cc1ccc(O)cc1)C(=O)*; Aib = CC(C)(N)C(=O)O

Assays:
[1] = target: Mu-type opioid receptor (Cavia porcellus) (UniProt P97266); test: Opioid receptor mu 1 antagonistic activity was measured by the displacement of morphine in the guinea pig ileum at a concentration of 100 nM; type: functional, tissue-based
Summary of the method: (§1)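 Guinea pig ileum. Antagonist (nM, as stated on line) incubated 15 min before testing. Agonists: morphine (μ) and ethylketazocine (κ).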

[2] = target: Mu-type opioid receptor (Cavia porcellus) (UniProt P97266); test: Opioid receptor mu antagonistic activity was measured by the displacement of morphine in the guinea pig ileum at a concentration of 100 nM; type: functional, tissue-based; summary of the method: as §1
[3] = target: Kappa-type opioid receptor (Cavia porcellus) (UniProt P41144); test: Antagonist potency was determined as the ratio of [antagonist] to (IC50 ratio-1) for Opioid receptor kappa 1; type: functional
Summary of the method: (§2)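 Ke (nM) = [antagonist]/(IC50 ratio − 1). IC50 ratio is agonist IC50 with antagonist over the control IC50 in the same preparation. Antagonist preincubated 15 min. Agonists: DADLE in mouse vas deferens (δ); morphine (μ) and ethylketazocine (κ) in guinea pig ileum. n ≥ 3.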

[4] = target: Mu-type opioid receptor (Cavia porcellus) (UniProt P97266); test: Antagonist potency was determined as the ratio of [antagonist] to (IC50 ratio-1) for Opioid receptor mu 1; type: functional; summary of the method: as §2
[5] = target: Delta-type opioid receptor (Mus musculus) (UniProt P32300); test: Antagonist potency was determined as the ratio of [antagonist] to (IC50 ratio-1) for opioid receptor delta 1; type: functional; summary of the method: as §2
[6] = target: Delta-type opioid receptor (Mus musculus) (UniProt P32300); test: Opioid receptor delta antagonistic activity was measured by the displacement of DADLE in the mouse vas deferens at a concentration of 100 nM; type: functional
Summary of the method: (§3)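 Mouse vas deferens. Antagonist (nM, as stated on line) incubated with the preparation 15 min before testing. δ agonist [D-Ala2,D-Leu5]enkephalin.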

[7] = target: Kappa-type opioid receptor (Cavia porcellus) (UniProt P41144); test: Opioid receptor kappa 1 antagonistic activity was measured by the displacement of ethylketazocine in the guinea pig ileum at a concentration of 100 nM; type: functional, tissue-based; summary of the method: as §1
[8] = target: Opioid receptors; delta & kappa (Homo sapiens) (UniProt P41145+P41143); test: Selectivity ratio was determined from Ke value of Opioid receptor kappa 1 and Opioid receptor delta 1; type: protein assay; conditions: Cavia porcellus
Summary of the method: (§4)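 Ratios of Ke values, μ/δ or κ/δ. Each Ke = [antagonist]/(IC50 ratio − 1). δ from DADLE in mouse vas deferens; μ (morphine) and κ (ethylketazocine) in guinea pig ileum. 15 min antagonist preincubation, n ≥ 3.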

[9] = target: Opioid receptors; mu & delta (Homo sapiens) (UniProt P41143+P35372); test: Selectivity ratio was determined from Ke value of Opioid receptor mu 1 and Opioid receptor delta 1; type: protein assay; conditions: Cavia porcellus; summary of the method: as §4
[10] = target: Delta-type opioid receptor (Mus musculus) (UniProt P32300); test: Opioid receptor delta 1 antagonistic activity was measured by the displacement of DADLE in the mouse vas deferens at a concentration of 100 nM; type: functional; summary of the method: as §3
[11] = target: Kappa-type opioid receptor (Cavia porcellus) (UniProt P41144); test: Opioid receptor kappa antagonistic activity was measured by the displacement of ethylketazocine in the guinea pig ileum at a concentration of 100 nM; type: functional, tissue-based; summary of the method: as §1
Mu-type opioid receptor [12] = target: T1, Mu-type opioid receptor (Cavia porcellus, UniProt P97266); test: Binding affinity was measured by the displacement of [3H]- DAMGO in guinea pig brain membrane of opioid receptor mu; type: cell membranes
Summary of the method: (§5)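 Radioligand displacement from guinea pig brain membranes, modified Werling method. μ sites: [3H]DAMGO. δ sites: [3H]DADLE with 1 μM DAMGO. κ sites: [3H]ethylketazocine with 1 μM DAMGO.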

[13] = target: T2, Kappa-type opioid receptor (Cavia porcellus, UniProt P41144); test: Binding affinity was measured by the displacement of [3H]- EK in guinea pig brain membrane of Opioid receptor kappa 1; type: cell membranes; summary of the method: as §5
Mu-type opioid receptor [14] = target: T1, Mu-type opioid receptor; test: Binding affinity was measured by the displacement of [3H]- DAMGO in guinea pig brain membrane of Opioid receptor mu 1; type: cell membranes; summary of the method: as §5
[15] = target: T2, Kappa-type opioid receptor; test: Binding affinity was measured by the displacement of [3H]- EK in guinea pig brain membrane of opioid receptor kappa; type: cell membranes; summary of the method: as §5

Opioid receptors; mu & delta (Homo sapiens), sequence (P35372 whole entry, looked up): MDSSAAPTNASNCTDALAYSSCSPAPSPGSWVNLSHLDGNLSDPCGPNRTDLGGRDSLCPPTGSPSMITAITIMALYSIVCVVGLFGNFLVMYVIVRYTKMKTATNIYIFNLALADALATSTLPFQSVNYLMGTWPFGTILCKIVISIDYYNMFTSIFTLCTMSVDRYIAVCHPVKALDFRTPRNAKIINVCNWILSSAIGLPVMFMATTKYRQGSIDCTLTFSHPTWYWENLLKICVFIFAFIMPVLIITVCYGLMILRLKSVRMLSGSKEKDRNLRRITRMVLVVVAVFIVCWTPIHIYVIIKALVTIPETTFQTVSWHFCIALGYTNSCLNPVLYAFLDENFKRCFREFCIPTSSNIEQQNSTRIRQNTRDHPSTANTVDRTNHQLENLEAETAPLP
Opioid receptors; mu & delta (Homo sapiens), sequence (P41143 whole entry, looked up): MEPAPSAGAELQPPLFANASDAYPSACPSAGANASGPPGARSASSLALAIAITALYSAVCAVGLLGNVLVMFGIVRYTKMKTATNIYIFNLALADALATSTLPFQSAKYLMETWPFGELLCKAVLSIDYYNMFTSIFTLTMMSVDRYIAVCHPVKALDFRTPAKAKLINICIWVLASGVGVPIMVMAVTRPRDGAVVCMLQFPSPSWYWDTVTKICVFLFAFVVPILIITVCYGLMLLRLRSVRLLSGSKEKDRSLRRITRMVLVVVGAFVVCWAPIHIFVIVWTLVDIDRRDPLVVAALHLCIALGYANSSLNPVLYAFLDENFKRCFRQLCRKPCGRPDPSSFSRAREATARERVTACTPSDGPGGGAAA
T2 sequence (P41144 whole entry): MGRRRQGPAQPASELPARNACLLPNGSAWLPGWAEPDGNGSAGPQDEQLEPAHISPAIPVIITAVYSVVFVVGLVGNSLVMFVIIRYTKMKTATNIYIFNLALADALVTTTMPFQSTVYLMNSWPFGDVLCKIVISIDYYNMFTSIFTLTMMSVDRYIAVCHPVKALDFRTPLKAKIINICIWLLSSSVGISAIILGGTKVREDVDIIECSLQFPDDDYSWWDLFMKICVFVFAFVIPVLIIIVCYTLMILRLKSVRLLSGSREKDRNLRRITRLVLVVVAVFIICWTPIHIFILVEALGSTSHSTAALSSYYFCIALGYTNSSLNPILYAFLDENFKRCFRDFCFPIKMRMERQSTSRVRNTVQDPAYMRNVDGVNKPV
Kappa-type opioid receptor (Cavia porcellus), sequence (P41144 whole entry): as above
T1 sequence (P97266 whole entry): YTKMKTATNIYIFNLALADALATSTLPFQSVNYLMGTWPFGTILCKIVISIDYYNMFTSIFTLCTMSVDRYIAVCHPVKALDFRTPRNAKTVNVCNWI
Mu-type opioid receptor (Cavia porcellus), sequence (P97266 whole entry): as above
Opioid receptors; delta & kappa (Homo sapiens), sequence (P41143 whole entry, looked up): as the sequence (P41143 whole entry, looked up) above
Opioid receptors; delta & kappa (Homo sapiens), sequence (P41145 whole entry, looked up): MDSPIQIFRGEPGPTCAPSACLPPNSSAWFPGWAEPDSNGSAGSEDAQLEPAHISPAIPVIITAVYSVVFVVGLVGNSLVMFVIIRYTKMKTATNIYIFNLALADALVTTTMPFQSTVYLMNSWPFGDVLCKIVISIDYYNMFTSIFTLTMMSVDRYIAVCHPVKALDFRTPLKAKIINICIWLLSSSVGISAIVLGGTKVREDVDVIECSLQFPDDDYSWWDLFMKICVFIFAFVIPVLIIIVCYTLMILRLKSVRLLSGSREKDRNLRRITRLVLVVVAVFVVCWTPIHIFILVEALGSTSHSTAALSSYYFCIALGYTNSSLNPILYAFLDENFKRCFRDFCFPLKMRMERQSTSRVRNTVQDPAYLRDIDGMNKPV
Delta-type opioid receptor (Mus musculus), sequence (P32300 whole entry): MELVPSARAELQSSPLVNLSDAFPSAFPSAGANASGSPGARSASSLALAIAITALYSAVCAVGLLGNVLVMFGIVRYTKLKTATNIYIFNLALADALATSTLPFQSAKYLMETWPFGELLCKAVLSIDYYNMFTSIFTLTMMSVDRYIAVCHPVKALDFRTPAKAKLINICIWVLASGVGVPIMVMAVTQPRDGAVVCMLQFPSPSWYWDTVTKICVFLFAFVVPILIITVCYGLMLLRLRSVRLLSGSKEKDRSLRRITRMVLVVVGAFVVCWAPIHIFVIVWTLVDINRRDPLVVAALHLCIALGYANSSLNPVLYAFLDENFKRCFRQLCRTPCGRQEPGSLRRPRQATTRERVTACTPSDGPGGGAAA

| Structure (SMILES) | IC50 ratio [1] | IC50 ratio [2] | Ke [3] | Ke [4] | Ke [5] | IC50 ratio [6] | IC50 ratio [7] | Selectivity ratio [8] | Selectivity ratio [9] | IC50 ratio [10] | IC50 ratio [11] | Ki (Mu-type opioid receptor [12]) | Ki [13] | Ki (Mu-type opioid receptor [14]) | Ki [15] |
| --- | --- | --- | --- | --- | --- | --- | --- | --- | --- | --- | --- | --- | --- | --- | --- |
| Oc1ccc2c3c1O[C@H]1c4[nH]c5c(O)cccc5c4C[C@@]4(O)[C@@H](C2)N(CC2CC2)CC[C@]314 | 1.9 | 1.9 | > 250 nM | > 111 nM | 0.42 nM | 239 | 1.4 | > 595 | > 264 | 239 | 1.4 |  |  |  |  |
| Oc1ccc2c3c1O[C@H]1c4[nH]c5c(Br)cccc5c4C[C@@]4(O)[C@@H](C2)N(CC2CC2)CC[C@]314 | 2.2 | 2.2 | > 143 nM | 83 nM | 1.2 nM | 85 | 1.7 | > 121 | 71 | 85 | 1.7 | 29 nM | 333 nM | 29 nM | 333 nM |
| Oc1ccc2c3c1O[C@H]1c4c(c5ccccc5n4-c4ccccc4)C[C@@]4(O)[C@@H](C2)N(CC2CC2)CC[C@]314 | 1.7 | 1.7 | > 152 nM | > 149 nM | 3.1 nM | 33 | 6.7 | > 49 | > 48 | 33 | 6.7 | 28 nM | 746 nM | 28 nM | 746 nM |
| Oc1ccc2c3c1O[C@H]1c4[nH]c5cc(F)ccc5c4C[C@@]4(O)[C@@H](C2)N(CC2CC2)CC[C@]314 | 1.8 | 1.8 | > 167 nM | > 125 nM | 4.4 nM | 24 | 1.6 | > 38 | > 28 | 24 | 1.6 |  |  |  |  |
| Cc1ccc2c3c([nH]c2c1)[C@@H]1Oc2c(O)ccc4c2[C@@]12CCN(CC1CC1)[C@H](C4)[C@]2(O)C3 | 2.8 | 2.8 | > 143 nM | 55 nM | 3.5 nM | 30 | 1.7 | > 41 | 16 | 30 | 1.7 |  |  |  |  |
| CC(C)(S)[C@@H](NC(=O)[C@H](Cc1ccc(O)cc1)NC(=O)CNC(=O)[C@H](NC(=O)[C@@H](N)Cc1ccccc1)C(C)(C)S)C(=O)O |  |  |  |  |  |  |  | 202 | 52 |  |  |  |  |  |  |
| Oc1ccc2c3c1O[C@H]1c4[nH]c5cc6ccccc6cc5c4C[C@@]4(O)[C@@H](C2)N(CC2CC2)CC[C@]314 | 0.85 | 0.85 | > 100 nM | > 118 nM | 27 nM | 4.7 | 0.91 | > 4 | > 4 | 4.7 | 0.91 |  |  |  |  |
| CN1CC[C@]23c4c5ccc(O)c4O[C@H]2c2[nH]c4ccccc4c2C[C@@]3(O)[C@H]1C5 [OXYMORPHINDOLE] | 0.9 | 0.9 | > 167 nM | > 111 nM | 5 nM | 1.6 | 0.6 |  |  | 1.6 | 0.6 | 468 nM | 4470 nM | 468 nM | 4470 nM |
| Cc1cccc2c3c([nH]c12)[C@@H]1Oc2c(O)ccc4c2[C@@]12CCN(CC1CC1)[C@H](C4)[C@]2(O)C3 | 7.1 | 7.1 | > 333 nM |  |  | 67 | 1.3 | > 221 |  | 67 | 1.3 |  |  |  |  |
| CCOc1cccc2c3c([nH]c12)[C@@H]1Oc2c(O)ccc4c2[C@@]12CCN(CC1CC1)[C@H](C4)[C@]2(O)C3 | 8.3 | 8.3 |  | 13 nM | 0.57 nM | 178 | 0.67 |  | 24 | 178 | 0.67 |  |  |  |  |
| CN1CC[C@]23c4c5ccc(O)c4O[C@H]2c2c(c4ccccc4n2C)C[C@@]3(O)[C@H]1C5 | 0.74 | 0.74 | > 200 nM | > 135 nM | > 416 nM | 1.2 | 0.5 |  |  | 1.2 | 0.5 |  |  |  |  |
| Oc1ccc2c3c1O[C@H]1c4[nH]c5c(ccc6ccccc65)c4C[C@@]4(O)[C@@H](C2)N(CC2CC2)CC[C@]314 | 1.2 | 1.2 | > 111 nM | > 500 nM | 9 nM | 12.1 | 0.9 | > 12 | > 55 | 12.1 | 0.9 |  |  |  |  |
| C=CCN(CC=C)[C@@H](Cc1ccc(O)cc1)C(=O)NC(C)(C)C(=O)NC(C)(C)C(=O)N[C@@H](Cc1ccccc1)C(=O)N[C@@H](CC(C)C)C(=O)O ({Tyr(Nα,Nα-allyl2)}-[Aib][Aib]FL-OH) | 0.6 | 0.6 | > 1250 nM | > 1670 nM | 69 nM | 15.6 | 0.8 | > 18 | > 24 | 15.6 | 0.8 | > 1000 nM | > 1000 nM | > 1000 nM | > 1000 nM |
| Oc1ccc2[nH]c3c(c2c1)C[C@@]1(O)[C@H]2Cc4ccc(O)c5c4[C@@]1(CCN2CC1CC1)[C@H]3O5 | 6.4 | 6.4 | 48 nM | 19 nM | 27 nM | 4.7 | 3.1 | 1.8 | 0.7 | 4.7 | 3.1 |  |  |  |  |
| Oc1ccc2c3c1O[C@H]1c4[nH]c5ccccc5c4C[C@@]4(O)[C@@H](C2)N(CC2CC2)CC[C@]314 [NALTRINDOLE] |  |  |  |  |  |  |  |  |  |  |  |  | 332 nM | 3.8 nM | 332 nM |
| Oc1ccc2c3c1O[C@H]1c4[nH]c5c(F)cccc5c4C[C@@]4(O)[C@@H](C2)N(CC2CC2)CC[C@]314 | 5.3 | 5.3 | > 333 nM | 23 nM | 0.35 nM | 287 | 1.3 | > 951 | 67 | 287 | 1.3 | 49 nM | 321 nM | 49 nM | 321 nM |
| COc1ccc2c3c1O[C@H]1c4[nH]c5ccccc5c4C[C@@]4(O)[C@@H](C2)N(CC2CC2)CC[C@]314 | 1.3 | 1.3 | > 167 nM | > 333 nM | > 200 nM | 1.5 | 0.6 |  |  | 1.5 | 0.6 | 550 nM | > 1000 nM | 550 nM | > 1000 nM |
| C=CCN1CC[C@]23c4c5ccc(O)c4O[C@H]2c2[nH]c4ccccc4c2C[C@@]3(O)[C@H]1C5 | 1.1 | 1.1 | > 82 nM | > 714 nM | 1.1 nM | 93 | 2.2 | > 75 | > 655 | 93 | 2.2 | 104 nM | 321 nM | 104 nM | 321 nM |
| CC(=O)O[C@@]12Cc3c([nH]c4ccccc34)[C@@H]3Oc4c(O)ccc5c4[C@@]31CCN(CC1CC1)[C@@H]2C5 | 1.4 | 1.4 | > 127 nM | > 263 nM | 2.4 nM | 43 | 1.8 | > 54 | > 111 | 43 | 1.8 |  |  |  |  |
